Measurements published in ChEMBL document CHEMBL3124742, “Synthesis and biological evaluation of new carbohydrate-substituted indenoisoquinoline topoisomerase I inhibitors and improved syntheses of the experimental anticancer agents indotecan (LMP400) and indimitecan (LMP776)” (J Med Chem, 2014).
Calls of active or inactive are those of the source. No cut-off for these calls is given here.

Columns and labels:
[1] = tested on: SN12C; test: Growth inhibition of human SN12C cells; assay type: functional
Summary of the method: (§1)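 NCI-60 five-dose testing, 10^-8 to 10^-4 M, given only to compounds with significant growth inhibition in the 10 μM one-dose screen. Five-dose assay may be repeated.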

[2] = tested on: OVCAR-3; test: Growth inhibition of human OVCAR3 cells; assay type: functional; summary of the method: as §1
[3] = tested on: MCF7; test: Growth inhibition of human MCF7 cells; assay type: functional; summary of the method: as §1
[4] = Cytotoxicity against human NCI60 cells assessed as cell growth at 10 uM relative to vehicle-treated control; assay type: functional; settings: read-out: Activity
Summary of the method: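 NCI-60 one-dose screen: roughly 60 human cancer cell lines exposed to 10^-5 M (10 μM) compound. Value is growth percent of treated cells relative to vehicle-treated control, averaged across the panel.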

[5] = Growth inhibition of human SF539 cells; assay type: functional; settings: SF-539; summary of the method: as §1
[6] = molecular target: T1, DNA topoisomerase 1 (Homo sapiens) (UniProt P11387); test: Inhibition of recombinant topoisomerase-1 (unknown origin) assessed as inhibition of 3'-[32P]-labeled DNA cleavage at 0.1 to 100 uM after 20 mins by PAGE analysis relative to control
T1 sequence (whole entry): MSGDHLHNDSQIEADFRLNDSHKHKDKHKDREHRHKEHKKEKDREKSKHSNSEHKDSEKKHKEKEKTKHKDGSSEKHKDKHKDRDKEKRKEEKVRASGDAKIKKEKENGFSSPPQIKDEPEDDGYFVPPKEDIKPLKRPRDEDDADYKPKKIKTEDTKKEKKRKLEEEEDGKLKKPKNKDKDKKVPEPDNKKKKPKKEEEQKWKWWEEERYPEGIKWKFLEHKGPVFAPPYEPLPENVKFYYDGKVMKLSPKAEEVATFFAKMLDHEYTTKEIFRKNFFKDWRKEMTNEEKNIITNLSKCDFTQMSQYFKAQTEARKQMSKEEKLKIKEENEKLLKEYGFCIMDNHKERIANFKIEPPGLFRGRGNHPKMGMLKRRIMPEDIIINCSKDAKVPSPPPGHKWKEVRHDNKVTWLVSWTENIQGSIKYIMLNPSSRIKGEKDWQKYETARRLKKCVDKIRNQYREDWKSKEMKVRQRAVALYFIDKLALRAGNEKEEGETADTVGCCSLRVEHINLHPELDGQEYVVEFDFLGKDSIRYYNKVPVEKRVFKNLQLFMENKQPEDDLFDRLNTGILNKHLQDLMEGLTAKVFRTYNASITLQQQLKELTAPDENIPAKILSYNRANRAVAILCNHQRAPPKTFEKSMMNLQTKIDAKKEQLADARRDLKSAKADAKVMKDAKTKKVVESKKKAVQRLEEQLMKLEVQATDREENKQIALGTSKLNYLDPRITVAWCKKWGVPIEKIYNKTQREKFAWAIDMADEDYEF

[7] = tested on: HOP-62; test: Growth inhibition of human HOP62 cells; assay type: functional; summary of the method: as §1
[8] = tested on: DU-145; test: Growth inhibition of human DU145 cells; assay type: functional; summary of the method: as §1
[9] = molecular target: Tyrosyl-DNA phosphodiesterase 1 (Homo sapiens, UniProt Q9NUW8); test: Inhibition of recombinant TDP1 (unknown origin) using N14Y as substrate after 15 mins by PAGE analysis
Chain of Tyrosyl-DNA phosphodiesterase 1 (Q9NUW8 whole entry): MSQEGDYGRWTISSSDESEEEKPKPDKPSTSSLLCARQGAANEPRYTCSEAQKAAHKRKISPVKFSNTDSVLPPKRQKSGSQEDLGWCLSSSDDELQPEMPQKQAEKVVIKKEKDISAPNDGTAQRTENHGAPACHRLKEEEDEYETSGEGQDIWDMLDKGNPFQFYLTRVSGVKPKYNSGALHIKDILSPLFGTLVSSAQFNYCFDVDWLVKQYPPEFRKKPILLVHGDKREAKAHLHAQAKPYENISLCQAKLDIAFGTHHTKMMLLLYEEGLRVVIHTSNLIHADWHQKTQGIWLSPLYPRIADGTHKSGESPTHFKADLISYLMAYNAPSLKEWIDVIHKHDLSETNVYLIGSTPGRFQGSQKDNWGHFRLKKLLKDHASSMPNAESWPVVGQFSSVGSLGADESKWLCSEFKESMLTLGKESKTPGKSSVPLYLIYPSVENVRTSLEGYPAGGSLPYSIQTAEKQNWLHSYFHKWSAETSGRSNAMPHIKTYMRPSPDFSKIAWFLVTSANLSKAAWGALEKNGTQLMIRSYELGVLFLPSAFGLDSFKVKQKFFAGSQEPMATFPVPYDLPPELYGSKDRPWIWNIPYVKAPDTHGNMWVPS
Summary of the method: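 Substrate is a 5'-[32P]-labelled single-stranded oligonucleotide with a 3'-phosphotyrosine (N14Y). It is incubated with 5 pM recombinant TDP1 ± test compound for 15 min at room temperature. Read-out is a gel.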

[10] = tested on: HCT-116; test: Growth inhibition of human HCT116 cells; assay type: functional; summary of the method: as §1
[11] = tested on: UACC-62; test: Growth inhibition of human UACC62 cells; assay type: functional; summary of the method: as §1

| Compound | GI50 [1] [nM] | GI50 [2] [nM] | GI50 [3] [nM] | growth at 10 µM [4] [%] | GI50 [5] [nM] | inhibition [6] | GI50 [7] [nM] | GI50 [8] [nM] | IC50 [9] [nM] | GI50 [10] [nM] | GI50 [11] [nM] |
| --- | --- | --- | --- | --- | --- | --- | --- | --- | --- | --- | --- |
| O=C1c2ccccc2-c2c1c1ccc([N+](=O)[O-])cc1c(=O)n2C[C@H](O)[C@@H](O)[C@@H](O)[C@H](O)CO | 4270 | 6030 | 2950 | 51.5 | 2570 | Active | 5130 | 9550 | > 111000 | – | – |
| O=C1c2ccccc2-c2c1c1ccc([N+](=O)[O-])cc1c(=O)n2C[C@H](O)[C@@H](O)[C@H](O)CO | 295 | 407 | 96 | -14.6 | 214 | Active | 363 | 457 | – | 141 | – |
| O=C1c2ccccc2-c2c1c1ccc([N+](=O)[O-])cc1c(=O)n2C[C@@H](O)CO | 380 | 398 | 56 | -27 | 309 | 75% | 347 | 427 | > 111000 | 138 | – |
| COc1cc2c3c(n(C[C@H](O)[C@@H](O)[C@H](O)CO)c(=O)c2cc1OC)-c1cc2c(cc1C3=O)OCO2 | 85 | 96 | 34 | 5.32 | 21 | Active | 27 | 138 | > 111000 | 59 | 52 |
| COc1cc2c3c(n(C[C@@H](O)[C@H](O)[C@H](O)CO)c(=O)c2cc1OC)-c1cc2c(cc1C3=O)OCO2 | 234 | 50100 | 148 | 52.8 | 174 | 75% | 50100 | 50100 | > 111000 | 355 | 155 |
| COc1cc2c3c(n(C[C@H](O)[C@@H](O)[C@@H](O)[C@H](O)CO)c(=O)c2cc1OC)-c1cc2c(cc1C3=O)OCO2 | – | – | – | 82.3 | – | 50% | – | – | – | – | – |
| COc1cc2c3c(n(C[C@H](O)CO)c(=O)c2cc1OC)-c1cc2c(cc1C3=O)OCO2 | 30 | 48 | 10 | 7.1 | 25 | Active | 28 | 34 | > 111000 | 21 | 17 |
| COc1cc2c3c(n(C[C@@H](O)CO)c(=O)c2cc1OC)-c1cc2c(cc1C3=O)OCO2 | 37 | – | 29 | 31.6 | 32 | Active | 36 | 40 | > 111000 | 36 | – |
| COc1cc2c3c(n(C[C@@H](O)[C@@H](O)[C@H](O)[C@H](O)CO)c(=O)c2cc1OC)-c1cc2c(cc1C3=O)OCO2 | – | – | – | 79.5 | – | Active | – | – | > 111000 | – | – |
| O=C1c2ccccc2-c2c1c1ccc([N+](=O)[O-])cc1c(=O)n2CC(O)CO (racemic) | 355 | 479 | 60 | -17.5 | 339 | 75% | 324 | 363 | > 111000 | 138 | – |
| O=C1c2ccccc2-c2c1c1ccc([N+](=O)[O-])cc1c(=O)n2C[C@@H](O)[C@H](O)[C@H](O)CO | – | 1700 | 912 | -9.21 | 1450 | Active | 1910 | 3160 | – | 1350 | – |
| COc1cc2c3c(n(C[C@@H](O)[C@@H](O)[C@H](O)CO)c(=O)c2cc1OC)-c1cc2c(cc1C3=O)OCO2 | 457 | 794 | 79 | 34.7 | 214 | Active | 676 | 2510 | > 111000 | 891 | 195 |
| O=C1c2ccccc2-c2c1c1ccc([N+](=O)[O-])cc1c(=O)n2C[C@H](O)[C@H](O)[C@H](O)CO | 380 | 525 | 145 | -27.5 | 234 | Active | 407 | 550 | > 111000 | 219 | – |
| COc1cc2c3c(n(C[C@@H]4O[C@H](CO)[C@@H](O)[C@H](O)[C@H]4O)c(=O)c2cc1OC)-c1cc2c(cc1C3=O)OCO2 | – | – | – | 97.7 | – | 50% | – | – | – | – | – |
| O=C1c2ccccc2-c2c1c1ccc([N+](=O)[O-])cc1c(=O)n2C[C@@H](O)[C@@H](O)[C@H](O)CO | 2690 | 2140 | 501 | -16.1 | 1740 | Active | – | 3470 | – | 1200 | 1100 |
| O=C1c2ccccc2-c2c1c1ccc([N+](=O)[O-])cc1c(=O)n2C[C@@H](O)[C@@H](O)[C@H](O)[C@H](O)CO | – | 5250 | 724 | 73.2 | 3390 | Active | > 100000 | > 100000 | – | – | 3470 |
| COc1cc2c3c(n(C[C@H](O)[C@@H](O)[C@H](O)[C@H](O)CO)c(=O)c2cc1OC)-c1cc2c(cc1C3=O)OCO2 | – | – | – | 87.5 | – | 75% | – | – | > 111000 | – | – |
| COc1cc2c3c(n(C[C@H](O)[C@H](O)[C@H](O)CO)c(=O)c2cc1OC)-c1cc2c(cc1C3=O)OCO2 | 229 | 22 | 59 | 46.9 | 28 | 75% | 251 | 479 | – | 148 | 62 |
| O=C1c2ccccc2-c2c1c1ccc([N+](=O)[O-])cc1c(=O)n2C[C@@H]1O[C@H](CO)[C@@H](O)[C@H](O)[C@H]1O | – | – | – | 77.4 | – | 50% | – | – | – | – | – |
| COc1cc2c3c(n(CC(O)CO)c(=O)c2cc1OC)-c1cc2c(cc1C3=O)OCO2 (racemic) | 35 | 52 | 21 | 27.1 | 23 | Active | 31 | 36 | > 111000 | 26 | – |
